Reference: ChEMBL document CHEMBL4732146, “Nitric oxide-donating and reactive oxygen species-responsive prochelators based on 8-hydroxyquinoline as anticancer agents” (Eur J Med Chem, 2021)
Activity calls are given as the source filed them. The calls are words filed in the database; no cut-off is given here.

Legend:
SW1990 [1] = experiment: Induction of apoptosis in human SW1990 cells at 12 uM measured after 24 hrs by Annexin V-FITC/propidium iodide staining based flow cytometry; assay type: functional, cell-based
Outline: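 SW1990 cells seeded 5 × 10⁵ per well and grown 24 h, then treated 24 h at 8 or 12 µM. Optional 1 h pretreatment with 20 mM NAC or 50 µM carboxyl-PTIO before 12 µM treatment. Cells stained with annexin V-FITC 15 min and PI 5 min at room temperature in the dark, then analysed by flow cytometry. Mean ± SD, n = 3.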

SW1990 [2] = experiment: Cytotoxicity against human SW1990 cells assessed as reduction in cell viability at 10 to 20 uM measured after 48 hrs by MTT assay; assay type: functional, cell-based; conditions: dose 10-20 µM
Outline: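 MTT assay with 48 h compound exposure at 10 or 20 µM. Cells seeded 6 × 10⁴ per well and grown 24 h beforehand. MTT 4 h, DMSO solubilisation, A490 read. Percent cell death given as mean ± SD, n = 3.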

[3] = Drug metabolism in human SW1990 cells assessed as nitric oxide release at 12 uM measured after 24 hrs by DAF-FM DA probe based flow cytometry; assay type: ADME, cell-based; conditions: sw1990, 24 h
Outline: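 SW1990 cells at 80% confluence loaded with 5 µM DAF-FM DA for 20 min at 37 °C, rinsed, then incubated with compound. Optional 1 h pretreatment with 50 µM carboxyl-PTIO before 12 µM treatment. Fluorescence read by flow cytometry (ex 495 / em 515 nm). Mean ± SD, n = 3.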

Drug metabolism [3]: Metabolite_Notdetected
SMILES: O=C(NCCCOc1nonc1S(=O)(=O)c1ccccc1)c1ccc2cccc(OCc3ccc(B(O)O)cc3)c2n1
Activity (SW1990 [1]): Active
Activity (SW1990 [2]): inactive
